Assay outcomes from PubChem.
Rows were chosen to be rich in hits. Some 2.6% of all compounds tested hit in one or more screens of this group.
LMPTP inh – LMPTP phosphatase inhibitors, primary screen, biochemical, fluorescence intensity, uHTS | AID 651560, 2012 | inhibition, % at 20 µM | 360,000 tested, 0.22% active | recombinant LMPTP-A, OMFP fluorogenic substrate | Low molecular weight phosphotyrosine protein phosphatase (Homo sapiens), P24666;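 active means compounds that cut the enzyme signal by at least half of the control window in the single-dose screen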;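 further: plate controls were DMSO wells with enzyme plus substrate for no effect and substrate without enzyme for full effect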
Target sequence (P24666 whole entry, looked up): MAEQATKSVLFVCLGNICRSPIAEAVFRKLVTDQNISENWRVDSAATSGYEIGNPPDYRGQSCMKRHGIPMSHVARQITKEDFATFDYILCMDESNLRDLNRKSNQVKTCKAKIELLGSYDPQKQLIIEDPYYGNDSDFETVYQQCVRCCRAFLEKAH
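Test system: LMPTP-A, protein tyrosine phosphatase of low molecular weight; Input: 0.625 nM enzyme; Incubation: 50 min dark incubation at room temperature; Signal: endpoint fluorescence intensity from OMFP dephosphorylation; Read-out basis: % inhibition versus control wells.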
NadD inh – inhibitors of S. aureus NadD, primary screen, biochemical, colorimetric, uHTS. AID 602399, 2012. Nicotinate-nucleotide adenylyltransferase NadD (Staphylococcus aureus N315). inhibition, % at 20 µM. 360,000 tested, 0.78% active. purified NadD enzyme, colorimetric absorbance read-out; in the data active means inhibition above about 26%
rCAG binder – binders of r(CAG) RNA repeats, primary screen, biochemical, fluorescence; r(CAG) RNA repeat, TO-PRO-1 dye displacement fluorescence; 370,000 tested, 1.3% active; AID 651821, 2012; inhibition, % at 3 µM;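 active means inhibition above the plate cutoff, the mean of all test compounds on that plate plus 3 SD, cut at about 35% in these data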;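 further: 0% = DMSO alone and 100% = 100 µM mitoxantrone as full dye displacement; higher means more dye released from RNA so lower well fluorescence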
STEP block – STEP phosphatase inhibitors, primary screen, biochemical, fluorescence intensity, uHTS; inhibition, % at 20 µM; recombinant STEP, OMFP fluorogenic substrate; Tyrosine-protein phosphatase non-receptor type 5 (Homo sapiens), P54829; 360,000 tested, 0.25% active;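 active means inhibition at 20 µM, scaled per plate between control wells, above about 37%, limit read from the data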;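 further: 0% = DMSO with enzyme and substrate and 100% = substrate only without enzyme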
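Measure: Control-normalized % inhibition with plate pattern correction | Test system: STEP phosphatase, cell-free reaction | Medium: pH 6.0 Bis-Tris with DTT and Tween 20 | Technique: Fluorescence, 480/540 nm | Times: Reaction 20 min, ambient temperature | Doses: Single compound dose of 20 µM, 1% DMSO final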
Scp1 inh – Scp-1 phosphatase inhibitors, primary screen, biochemical, colorimetric, uHTS | AID 493091, 2011 | inhibition, % at 20 µM | 340,000 tested, 0.88% active | Recombinant Scp1, phosphopeptide, malachite green phosphate absorbance | Carboxy-terminal domain RNA polymerase II polypeptide A small phosphatase 1 (Homo …;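 active means inhibition above about 50% at 20 µM, limit read from the data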;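 further: plate controls were DMSO wells with enzyme for no effect and wells lacking enzyme for full effect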
Target sequence (Q9GZU7 76-261 limits assumed): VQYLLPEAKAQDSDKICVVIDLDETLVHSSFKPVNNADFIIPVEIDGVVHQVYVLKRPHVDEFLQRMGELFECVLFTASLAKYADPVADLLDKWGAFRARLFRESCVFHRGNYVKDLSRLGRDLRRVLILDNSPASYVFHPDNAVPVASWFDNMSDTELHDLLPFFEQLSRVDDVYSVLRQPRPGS
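System: SCP-1 catalytic domain; Reagent: Phospho 17-mer peptide substrate; Doses: one concentration, 20 µM, with 1.0% DMSO; Incubation: 45 min room-temperature reaction, 5 min colour, 30 min stabiliser; Signal: Phosphate-binding colour reagent, absorbance read at 630 nm.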
* hit, by the source's call; . = not tested or not shown; ! = a repeat was not active.

SMILES	LMPTP inh	NadD inh	rCAG binder	STEP block	Scp1 inh
CC1(C)S[C@@H]2[C@H](NC(=O)[C@H](N)c3ccccc3)C(=O)N2[C@H]1C(=O)O	-2	2	58*!	2	29
C=CCn1c(SCC(=O)NC23CC4CC(CC(C4)C2)C3)nc2cc(C(=O)O)ccc2c1=O	-1	-4	35*	0	-9
CCOC(=O)c1sc(NC(=O)c2cc3n(n2)C(C(F)(F)F)CC(c2ccccc2)N3)c(C(=O)OCC)c1C (stereo not drawn)	-1	-3	-2	-4	10
COc1ccccc1C(=O)N=Nc1c(O)[nH]c2ccc([N+](=O)[O-])cc12	14	32*	10	5	39
CC(C)C1CC(N(C)C)=CC(=S)N1 (stereo not drawn)	.	.	5	.	.
N#CC1=C(N)N(c2ccc(F)cc2)C2=C(C1c1ccc(O)cc1)S(=O)(=O)CC2 (stereo not drawn)	2	8	35*	-3	-4
Clc1ccc([C@H]2OC[C@@]3(CNCCN4CCOCC4)CS[C@H](c4ccc(Cl)cc4)N23)cc1	.	.	-1	.	.
CCOC(=O)Cc1csc(NC(=O)c2sc3nc4ccc(CC)cc4cc3c2N)n1	2	16	44*	10	-8
Cc1c(NC(=O)COC(=O)c2cc(-c3ccc(-c4ccccc4)cc3)nc3ccccc23)c(=O)n(-c2ccccc2)n1C	5	50*	7	-1	21
COc1ccccc1Cc1c(C2CCCCC2)nc2c(C)cc(Br)cn12	.	.	8	.	.
C=CCN=C1NC(c2cccc(Cl)c2)C(C(=O)OC)=C(C)N1Cc1cccc(C(F)(F)F)c1 (stereo not drawn)	.	.	5	.	.
COc1cc(Br)cc(/C=N/NC(=O)Cc2ccc(C(F)(F)F)cc2[N+](=O)[O-])c1O	0	39*	6	0	0
CCCCCCCCCCCCCCCC[N+](C)(C)CCN(Cc1ccc(OC)cc1)c1ncccn1	4	75*	.	9	47
Cn1c(NNC(=O)c2ccc(C(C)(C)C)cc2)cc(=O)n(C)c1=O	-1	-5	0	1	-3
C/C(N)=C(/C#N)C(=O)CSc1nc2ccccc2c(=O)n1Cc1ccc(F)cc1	17	-8	10	24	73*
CCOC(=O)CC[C@@]1(C(=O)OCC)C[C@@H](CC(=O)N2CCSCC2)C(=O)N2CCCC=C21	.	.	4	.	.
C#CCNC(=O)C[C@H]1C(=O)N(CCCOC)C2=CCCCC[C@]21C(=O)OC	.	.	4	.	.
COC(=O)c1cc(-c2cnc(OC)nc2OC)c(=O)n2c1CCC2	.	.	1	.	.
COc1ccccc1CNc1nc(NCc2cccs2)nc2ccsc12	27	11	3	2	.
CC(Oc1ccc(Cl)cc1)C(=O)Nc1nccs1 (stereo not drawn)	-1	-2	-4	-1	3
C[C@H](O)[C@@H]1CN2CCc3c([nH]c4cccc(-c5ccccc5)c34)[C@@H]2C[C@@H]1N(C)C(=O)C1CCCCC1	.	.	8	.	.
CCCCNC(=O)C1CCCN1C(=O)NCc1ccccc1OC (stereo not drawn)	.	.	0	.	.
COCCOC(=O)c1[nH]c2c(c1C)C(=O)CC(c1ccco1)C2 (stereo not drawn)	37	3	25	0	83*
O=S(=O)(Nc1nc2ccccc2s1)c1ccc(Br)s1	0	4	50*	0	-5
CC(=O)Oc1cc2cccc(OC(C)=O)c(=O)c2c(OC(C)=O)c1OC(C)=O	30	1	.	4	58*
SMILES	LMPTP inh	NadD inh	rCAG binder	STEP block	Scp1 inh
O=C(O)c1ccc(-c2ccc(/C=C3\NC(=O)N(Cc4ccc(Cl)cc4)C3=O)o2)cc1Cl	10	14	53*	49*	81*
CCCCn1nc(NS(=O)(=O)c2cccc3nonc23)c2cc3cccc(C)c3nc21	1	8	74*	1	0
N#C/C(=C/c1cccn1-c1cccc(C(=O)O)c1)c1ccc(F)cc1	1	2	50*	2	21
CCCCC(=O)NC(=S)Nc1cc(C(=O)O)ccc1OC	0	-9	0	1	-3
CCCC[C@@]1(C2CCCC2)Cc2cc(OCC(=O)O)c(Cl)c(Cl)c2C1=O	-4	5	47*	2	-9
CC(C)N(C[C@@H]1CSCCS(=O)(=O)N1)C1CCCCC1	.	.	1	.	.
Cc1ccc(-c2nc3ncccn3c2NC(=O)c2cccc(C)c2)cc1	.	.	2	.	.
Nc1c(C(=O)NCc2ccco2)sc2nc3c(cc12)C(=O)CCC3	13	8	20	1	74*
Oc1ccc(/C=N/n2c(-c3ccccc3)n[nH]c2=S)cc1	0	-3	2	1	-3
COc1ccc(NC(=O)CN(C)C(=O)c2ccc(NS(=O)(=O)c3ccc(C)c([N+](=O)[O-])c3)cc2)cc1	0	-1	28	1	-10
O=C(O)c1cccc(-c2ccc(/C=c3/sc4nc5ccccc5n4c3=O)o2)c1	49	6	28	94*	96*
CC(=O)OCC1=C(C(=O)O)N2C(=O)[C@@H](NC(=O)CSc3ccncc3)[C@H]2SC1	2	6	16	4	77*
Cc1cc(NS(=O)(=O)c2ccc(NC(=O)/C=C/c3ccccc3)cc2)no1	0	0	30	2	-6
O=C(O)CCCCCN1C(=O)/C(=C\c2ccncc2)SC1=S	0	2	3	3	1
COc1ccc(Cc2c(N)nc(N)nc2N)cc1	27	-7	3	8	16
Cc1ccc(CN2CCCCC(NC(=O)c3cccc(C(F)(F)F)c3)C2=O)cc1 (stereo not drawn)	.	.	0	.	.
COc1ccc(CCC(=O)Nc2cc3c4c(c2)CCC(=O)N4CCC3)cc1	1	2	-4	0	-8
CCc1ccc(/C=C2\SC(=S)N(CCCC(=O)Nc3ccc(C(=O)O)cc3)C2=O)cc1	64*	26	2	16	9
CCCCNc1cccc2c1S(=O)(=O)N[C@H](C)CO2	.	.	1	.	.
CCN(C(=O)[C@@H]1CC(=O)O[C@@H]1c1ccccc1)c1ccccc1	.	.	1	.	.
CCc1nnc(NC(=O)c2cc(-c3ccccn3)nc3ccccc23)s1	0	6	2	-4	-3
